Source: ChEMBL document CHEMBL4270599, “Synthesis of a 3'-C-ethynyl-β-d-ribofuranose purine nucleoside library: Discovery of C7-deazapurine analogs as potent antiproliferative nucleosides” (Eur J Med Chem, 2018)

Columns and labels:
L1210 = assay: Antiproliferative activity against mouse L1210 cells after 48 hrs by Coulter counter method; type: functional, cell-based; conditions: L1210, 48 h
Procedure, shortened: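 Cell count assay in 96-well microtiter plates; (5–7.5) × 10⁴ tumor cells per well plus test compound. Cells proliferated at 37 °C in humidified CO₂-controlled atmosphere, 48 h for murine leukemia L1210, 72 h for human lymphocytic CEM and cervix carcinoma HeLa. Counted by Coulter counter; IC₅₀ is the concentration that inhibits proliferation by 50%.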

EKVX = assay: Cytotoxicity against human EKVX cells after 48 hrs by SRB assay; type: functional; conditions: for GI50: read-out: pGI50 (converted)
SNB-75 = assay: Cytotoxicity against human SNB75 cells after 48 hrs by SRB assay; type: functional; conditions: SNB-75, 48 h; for GI50: read-out: pGI50 (converted)
MDA-MB-435 = assay: Cytotoxicity against human MDA-MB-435 cells after 48 hrs by SRB assay; type: functional; conditions: MDA-MB-435, 48 h; for GI50: read-out: pGI50 (converted); for CC50: read-out: pLC50 (the source's name) (converted)
SK-MEL-5 [1] = assay: Cytotoxicity against human SK-MEL-5 cells after 48 hrs by SRB assay; type: functional; conditions: SK-MEL-5, 48 h; for GI50: read-out: pGI50 (converted); for CC50: read-out: pLC50 (the source's name) (converted)
UACC-257 [2] = assay: Cytotoxicity against human UACC257 cells after 48 hrs by SRB assay; type: functional; conditions: UACC-257, 48 h; for GI50: read-out: pGI50 (converted)
MDA-MB-468 = assay: Cytotoxicity against human MDA-MB-468 cells after 48 hrs by SRB assay; type: functional; conditions: MDA-MB-468, 48 h; for GI50: read-out: pGI50 (converted); for CC50: read-out: pLC50 (the source's name) (converted)
M14 = assay: Growth inhibition of human M14 cells assessed as cell growth at 10^-8 M incubated for 48 hrs by sulforhodamine B assay relative to control; type: functional; conditions: M14, 48 h, read-out: Activity
SK-MEL-5 [3] = assay: Growth inhibition of human SK-MEL-5 cells assessed as cell growth at 10^-8 M incubated for 48 hrs by sulforhodamine B assay relative to control; type: functional; conditions: SK-MEL-5, 48 h, read-out: Activity
ACHN = assay: Growth inhibition of human ACHN cells assessed as cell growth at 10^-8 M incubated for 48 hrs by sulforhodamine B assay relative to control; type: functional; conditions: read-out: Activity
MDA-MB-231 [4] = assay: Growth inhibition of human MDA-MB-231 cells assessed as cell growth at 10^-8 M incubated for 48 hrs by sulforhodamine B assay relative to control; type: functional; conditions: MDA-MB-231, 48 h, read-out: Activity
CCRF-CEM = assay: Growth inhibition of human CCRF-CEM cells assessed as cell growth at 10^-7 M incubated for 48 hrs by sulforhodamine B assay relative to control; type: functional; conditions: read-out: Activity
SR = assay: Growth inhibition of human SR cells assessed as cell growth at 10^-7 M incubated for 48 hrs by sulforhodamine B assay relative to control; type: functional; conditions: read-out: Activity
NCI-H522 = assay: Growth inhibition of human NCI-H522 cells assessed as cell growth at 10^-7 M incubated for 48 hrs by sulforhodamine B assay relative to control; type: functional; conditions: NCI-H522, 48 h, read-out: Activity
SW-620 [5] = assay: Growth inhibition of human SW620 cells assessed as cell growth at 10^-7 M incubated for 48 hrs by sulforhodamine B assay relative to control; type: functional; conditions: SW-620, 48 h, read-out: Activity
U-251 = assay: Growth inhibition of human U251 cells assessed as cell growth at 10^-7 M incubated for 48 hrs by sulforhodamine B assay relative to control; type: functional; conditions: U-251, 48 h, read-out: Activity
SK-MEL-28 = assay: Growth inhibition of human SK-MEL-28 cells assessed as cell growth at 10^-7 M incubated for 48 hrs by sulforhodamine B assay relative to control; type: functional; conditions: SK-MEL-28, 48 h, read-out: Activity
UO-31 = assay: Growth inhibition of human UO31 cells assessed as cell growth at 10^-7 M incubated for 48 hrs by sulforhodamine B assay relative to control; type: functional; conditions: UO-31, 48 h, read-out: Activity
T47D = assay: Growth inhibition of human T47D cells assessed as cell growth at 10^-7 M incubated for 48 hrs by sulforhodamine B assay relative to control; type: functional; conditions: read-out: Activity
NCI-H322M = assay: Growth inhibition of human NCI-H322M cells assessed as cell growth at 10^-6 M incubated for 48 hrs by sulforhodamine B assay relative to control; type: functional; conditions: read-out: Activity
Malme-3M = assay: Growth inhibition of human MALME-3M cells assessed as cell growth at 10^-6 M incubated for 48 hrs by sulforhodamine B assay relative to control; type: functional; conditions: read-out: Activity
UACC-257 [6] = assay: Growth inhibition of human UACC257 cells assessed as cell growth at 10^-6 M incubated for 48 hrs by sulforhodamine B assay relative to control; type: functional; conditions: UACC-257, 48 h, read-out: Activity
DU-145 = assay: Growth inhibition of human DU145 cells assessed as cell growth at 10^-6 M incubated for 48 hrs by sulforhodamine B assay relative to control; type: functional; conditions: DU-145, 48 h, read-out: Activity
HL-60(TB) = assay: Growth inhibition of human HL-60(TB) cells assessed as cell growth at 10^-5 M incubated for 48 hrs by sulforhodamine B assay relative to control; type: functional; conditions: HL-60, 48 h, read-out: Activity
HCT-116 [7] = assay: Growth inhibition of human HCT116 cells assessed as cell growth at 10^-5 M incubated for 48 hrs by sulforhodamine B assay relative to control; type: functional; conditions: HCT-116, 48 h, read-out: Activity
SW-620 [8] = assay: Growth inhibition of human SW620 cells assessed as cell growth at 10^-5 M incubated for 48 hrs by sulforhodamine B assay relative to control; type: functional; conditions: SW-620, 48 h, read-out: Activity
MDA-MB-231 [9] = assay: Growth inhibition of human MDA-MB-231 cells assessed as cell growth at 10^-5 M incubated for 48 hrs by sulforhodamine B assay relative to control; type: functional; conditions: MDA-MB-231, 48 h, read-out: Activity
HCT-116 [10] = assay: Growth inhibition of human HCT116 cells assessed as cell growth at 10^-4 M incubated for 48 hrs by sulforhodamine B assay relative to control; type: functional; conditions: HCT-116, 48 h, read-out: Activity
OVCAR-3 = assay: Growth inhibition of human OVCAR3 cells assessed as cell growth at 10^-4 M incubated for 48 hrs by sulforhodamine B assay relative to control; type: functional; conditions: OVCAR-3, 48 h, read-out: Activity
PC-3 = assay: Growth inhibition of human PC3 cells assessed as cell growth at 10^-4 M incubated for 48 hrs by sulforhodamine B assay relative to control; type: functional; conditions: PC-3, 48 h, read-out: Activity
UACC-62 = assay: Growth inhibition of human UACC62 cells assessed as cell growth at 10^-5 M incubated for 48 hrs by sulforhodamine B assay relative to control; type: functional; conditions: UACC-62, 48 h, read-out: Activity
A549 = assay: Growth inhibition of human A549/ATCC cells assessed as cell growth at 10^-4 M incubated for 48 hrs by sulforhodamine B assay relative to control; type: functional; conditions: A549, 48 h, read-out: Activity
[11] = read-out: LC50 (the source's name)
[12] = read-out: pLC50 (the source's name) (converted)

Molecule `C#C[C@@]1(O)[C@@H](CO)O[C@@H](n2cc(F)c3c(N)ncnc32)[C@@H]1O` has an IC50 (L1210) of 0.035 µM, a CC50 (EKVX; [11]) of over 100 µM and a TGI (EKVX; read-out: TGI) of 11.3 µM. For the same molecule, the GI50 (EKVX) was 0.676 µM, the TGI (EKVX; read-out: pTGI (converted)) was 11.2 µM and the TGI (SNB-75; read-out: TGI) was 2.32 µM. The GI50 (SNB-75) was 1.02 µM, the CC50 (SNB-75; [12]) was 5.25 µM and the TGI (SNB-75; read-out: pTGI (converted)) was 2.34 µM. The TGI (MDA-MB-435; read-out: TGI) was 3.26 µM, the GI50 (MDA-MB-435) was 0.417 µM and the CC50 (MDA-MB-435) was 45.7 µM. For the same molecule, the TGI (MDA-MB-435; read-out: pTGI (converted)) was 3.24 µM, the TGI (SK-MEL-5 [1]; read-out: TGI) was 1.33 µM and the GI50 (SK-MEL-5 [1]) was 0.269 µM. The CC50 (SK-MEL-5 [1]) was 4.17 µM, the TGI (SK-MEL-5 [1]; read-out: pTGI (converted)) was 1.35 µM and the CC50 (UACC-257 [2]; [11]) was over 100 µM. It also gave a TGI (UACC-257 [2]; read-out: TGI) of 4.64 µM, a GI50 (UACC-257 [2]) of 0.49 µM and a TGI (UACC-257 [2]; read-out: pTGI (converted)) of 4.68 µM. It also gave a TGI (MDA-MB-468; read-out: TGI) of 1.53 µM, a GI50 (MDA-MB-468) of 0.302 µM and a CC50 (MDA-MB-468) of 7.94 µM. The TGI (MDA-MB-468; read-out: pTGI (converted)) was 1.55 µM, the growth at 0.01 µM (M14) was 101% and the growth at 0.01 µM (SK-MEL-5 [3]) was 92%. For the same molecule, the growth at 0.01 µM (ACHN) was 102%, the growth at 0.01 µM (MDA-MB-231 [4]) was 99% and the growth at 0.1 µM (CCRF-CEM) was 81%. For the same molecule, the growth at 0.1 µM (SR) was 65%, the growth at 0.1 µM (NCI-H522) was 68% and the growth at 0.1 µM (SW-620 [5]) was 61%. The growth at 0.1 µM (U-251) was 99%, the growth at 0.1 µM (SK-MEL-28) was 95% and the growth at 0.1 µM (UO-31) was 104%. The growth at 0.1 µM (T47D) was 80%, the growth at 1 µM (NCI-H322M) was 31% and the growth at 1 µM (Malme-3M) was 12%. For the same molecule, the growth at 1 µM (UACC-257 [6]) was 34%, the growth at 1 µM (DU-145) was 16% and the growth at 10 µM (HL-60(TB)) was -17%. For the same molecule, the growth at 10 µM (HCT-116 [7]) was -9%, the growth at 10 µM (SW-620 [8]) was -5% and the growth at 10 µM (MDA-MB-231 [9]) was -24%. The growth at 100 µM (HCT-116 [10]) was 1%, the growth at 100 µM (OVCAR-3) was 3% and the growth at 100 µM (PC-3) was -31%. For the same molecule, the growth at 10 µM (UACC-62) was -60%.
Work on `C#C[C@@]1(O)[C@@H](CO)O[C@@H](n2ccc3c(N)ncnc32)[C@@H]1O` yielded an IC50 (L1210) of 0.38 µM, a TGI (EKVX; read-out: TGI) of 5.43 µM and a GI50 (EKVX) of 1.51 µM. For the same molecule, the CC50 (EKVX; [12]) was over 100 µM, the TGI (EKVX; read-out: pTGI (converted)) was 5.37 µM and the TGI (SNB-75; read-out: TGI) was 3.84 µM. It also gave a GI50 (SNB-75) of 1.82 µM, a TGI (SNB-75; read-out: pTGI (converted)) of 3.8 µM and a TGI (MDA-MB-435; read-out: TGI) of 3.49 µM. For the same molecule, the GI50 (MDA-MB-435) was 1.48 µM, the CC50 (MDA-MB-435) was 8.13 µM and the TGI (MDA-MB-435; read-out: pTGI (converted)) was 3.47 µM. For the same molecule, the TGI (SK-MEL-5 [1]; read-out: TGI) was 2.96 µM, the GI50 (SK-MEL-5 [1]) was 1.55 µM and the CC50 (SK-MEL-5 [1]) was 5.62 µM. For the same molecule, the TGI (SK-MEL-5 [1]; read-out: pTGI (converted)) was 2.95 µM, the TGI (UACC-257 [2]; read-out: TGI) was 7.05 µM and the GI50 (UACC-257 [2]) was 2.29 µM. For the same molecule, the CC50 (UACC-257 [2]; [12]) was 55 µM, the TGI (UACC-257 [2]; read-out: pTGI (converted)) was 7.08 µM and the TGI (MDA-MB-468; read-out: TGI) was 3.33 µM. For the same molecule, the GI50 (MDA-MB-468) was 1.29 µM, the CC50 (MDA-MB-468) was 8.51 µM and the TGI (MDA-MB-468; read-out: pTGI (converted)) was 3.31 µM. The growth at 0.01 µM (M14) was 93%, the growth at 0.01 µM (SK-MEL-5 [3]) was 102% and the growth at 0.01 µM (ACHN) was 97%. It also gave a growth at 0.01 µM (MDA-MB-231 [4]) of 104%, a growth at 0.1 µM (CCRF-CEM) of 101% and a growth at 0.1 µM (SR) of 96%. The growth at 0.1 µM (NCI-H522) was 78%, the growth at 0.1 µM (SW-620 [5]) was 77% and the growth at 0.1 µM (U-251) was 107%. It also gave a growth at 0.1 µM (SK-MEL-28) of 97%, a growth at 0.1 µM (UO-31) of 105% and a growth at 0.1 µM (T47D) of 86%. The growth at 1 µM (NCI-H322M) was 58%, the growth at 1 µM (Malme-3M) was 72% and the growth at 1 µM (UACC-257 [6]) was 88%. For the same molecule, the growth at 1 µM (DU-145) was 34%, the growth at 10 µM (HL-60(TB)) was -24% and the growth at 10 µM (HCT-116 [7]) was 2%. It also gave a growth at 10 µM (SW-620 [8]) of 5%, a growth at 10 µM (MDA-MB-231 [9]) of -20% and a growth at 100 µM (HCT-116 [10]) of -54%. It also gave a growth at 100 µM (OVCAR-3) of -36%, a growth at 100 µM (PC-3) of -62% and a growth at 10 µM (UACC-62) of -44%. The growth at 100 µM (A549) was 3%.
